# According to ChEMBL document CHEMBL1123210, “Cycloheximide analogues as potential anticonvulsants” (J Med Chem, 1986):
# Calls of active or inactive are those of the source. The rule behind the calls is not given here.
# Tests used:
# [1] = tested on: Mus musculus; test: Compound was tested for subcutaneous pentylenetetrazole seizure test in mice after administration intraperitoneally at 0.5 hr; IA is Inactive; type: functional, organism-based
# [2] = tested on: Mus musculus; test: Inhibition of subcutaneous pentylenetetrazole induced seizures in mice 4 hr following i.p. administration; Inactive.; type: functional, organism-based
# [3] = tested on: Mus musculus; test: Compound was tested for maximal electroshock seizure test in mice 0.5 hr after administration; IA is Inactive; type: functional, organism-based
# [4] = tested on: Mus musculus; test: Inhibition of maximal electroshock induced seizures in mice 4 hr after administration; Inactive.; type: functional, organism-based
# [5] = organism: Mus musculus; test: Number of mice exhibiting toxicity out of four (4) mice was measured by using rotarod test.; type: organism-based; settings: in vivo
# Summary of the method: (§1)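 Neurotoxicity was scored in the rotorod test in mice given doses up to 600 mg/kg. The value is the number of animals out of four showing toxicity. It was recorded for both the initial screen and the repeat pentylenetetrazol screen.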
# [6] = tested on: Mus musculus; test: Compound was tested for subcutaneous pentylenetetrazole seizure test in mice after administration intraperitoneally at 4h.; type: functional
# [7] = tested on: Mus musculus; test: Compound was tested for the lowest dose which protected half of the mice in pentylenetetrazole seizure test 0.5 hr after ip administration of the compound; IA is Inactive; type: functional, organism-based
# Summary of the method: (§2)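 This was a repeat of the subcutaneous pentylenetetrazol screen in mice (85 mg/kg s.c.). Endpoint was prevention of clonic seizures, four animals per dose at 30, 100, 300 or 600 mg/kg. The value is the lowest dose at which at least half of the four animals were protected.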
# [8] = tested on: Mus musculus; test: Compound was tested for subcutaneous pentylenetetrazole seizure test in mice after administration intraperitoneally at 0.5h.; type: functional
# [9] = tested on: Mus musculus; test: Compound was tested for the lowest dose which protected half of the mice in pentylenetetrazole seizure test 0.5 hr after ip administration of the compound; type: functional; summary of the method: as §2
# [10] = tested on: Mus musculus; test: Number of mice exhibiting toxicity out of four (4) mice in repeated subcutaneous pentylenetetrazole seizure test was measured by using rotarod test; type: organism-based; settings: in vivo; summary of the method: as §1
# [11] = tested on: Mus musculus; test: Compound was tested for subcutaneous pentylenetetrazole seizure test in mice after administration intraperitoneally at 4h.; IA is Inactive; type: functional, organism-based
# [12] = tested on: Mus musculus; test: Compound was tested for maximal electroshock seizure test in mice 0.5 hr after administration.; type: functional
# [13] = tested on: Mus musculus; test: Compound was tested for maximal electroshock seizure test in mice 0.5 hr after administration; IA is Inactivev; type: functional, organism-based
# [14] = tested on: Mus musculus; test: Compound was tested for maximal electroshock seizure test in mice 4 hr after administration.; type: functional
# [15] = tested on: Mus musculus; test: Compound was tested for the lowest dose which protected half of the mice in pentylenetetrazole seizure test 4 hr after ip administration of the compound; IA is Inactive; type: functional, organism-based; summary of the method: as §2
Structure (SMILES),scMet [1],scMet [2],MES [3],MES [4],Toxicity [5],scMet [6],MES [7],scMet [8],scMet [9],Toxicity [10],scMet [11],MES [12],MES [13],MES [14],MES [15]
CC(=O)O[C@H](CC1CC(=O)N(C)C(=O)C1)C1C[C@@H](C)C[C@H](C)C1=O (stereo partly drawn),inactive,inactive,inactive,inactive,–,–,–,–,–,–,–,–,–,–,–
C[C@@H]1CCc2c(c(CC3CC(=O)NC(=O)C3)nn2-c2ccccc2)C1,inactive,–,inactive,inactive,0,30 mg/kg,inactive,–,–,–,–,–,–,–,–
O=C1CC(CC(=O)C2CCCCC2=O)CC(=O)N1 (stereo not drawn),–,inactive,inactive,inactive,0,–,–,600 mg/kg,600 mg/kg,–,–,–,–,–,–
O=C1CC(CC(=O)C2CCCCC2=O)C(=O)N1 (stereo not drawn),–,–,inactive,inactive,0,–,–,600 mg/kg,600 mg/kg,0,inactive,–,–,–,–
C[C@@H]1CC(C2CC(CC(=O)NCc3ccccc3)CC(=O)O2)[C@@H](O)[C@@H](C)C1 (stereo partly drawn),inactive,inactive,inactive,inactive,–,–,–,–,–,–,–,–,–,–,–
O=C1CC(C[C@@H](O)C2CCCC[C@@H]2O)CC(=O)N1 (stereo partly drawn),–,inactive,inactive,inactive,0,–,–,100 mg/kg,600 mg/kg,0,–,–,–,–,–
C[C@H]1CC([C@H](O)CC2CC(=O)N(C)C(=O)C2)[C@@H](O)[C@@H](C)C1 (stereo partly drawn),inactive,inactive,–,inactive,0,–,–,–,–,–,–,600 mg/kg,–,–,–
C[C@H]1CCC(=O)C(C(=O)CC2CC(=O)NC(=O)C2)C1 (stereo partly drawn),inactive,inactive,inactive,inactive,–,–,–,–,–,–,–,–,–,–,–
C[C@H]1CC[C@H](O)C([C@H](O)CC2CC(=O)N(C)C(=O)C2)C1 (stereo partly drawn),inactive,inactive,–,inactive,4,–,–,–,–,–,–,600 mg/kg,–,–,–
C[C@@H]1CC(C(=O)CC2CC(=O)N(C)C(=O)C2)C(=O)[C@@H](C)C1 (stereo partly drawn),–,inactive,–,–,1,–,–,600 mg/kg,600 mg/kg,1,–,–,inactive,600 mg/kg,–
C[C@H]1CC[C@H](O)C([C@H](O)CC2CC(=O)NC(=O)C2)C1 (stereo partly drawn),–,–,inactive,inactive,0,600 mg/kg,–,30 mg/kg,30 mg/kg,0,–,–,–,–,inactive
